# Published values pooled from the literature.
# Compare with care: the assays were run in different laboratories.
# Target: Adenosine receptor A1 (ADORA1, Homo sapiens, UniProt P30542)
# Residues used in one study (P30542 1-326): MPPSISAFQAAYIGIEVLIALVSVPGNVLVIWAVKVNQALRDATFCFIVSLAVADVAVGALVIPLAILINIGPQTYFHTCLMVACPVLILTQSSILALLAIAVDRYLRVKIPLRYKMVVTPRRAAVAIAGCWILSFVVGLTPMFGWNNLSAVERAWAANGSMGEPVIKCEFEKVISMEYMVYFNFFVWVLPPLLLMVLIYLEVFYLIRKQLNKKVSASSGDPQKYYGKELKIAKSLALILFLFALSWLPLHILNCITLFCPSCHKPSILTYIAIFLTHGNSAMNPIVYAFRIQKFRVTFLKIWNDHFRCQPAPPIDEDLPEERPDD
Structure (SMILES),effect on,technique,setting,endpoint,value
CCNC(=O)[C@H]1O[C@@H](n2cnc3c(N)nc(NN=CC4CCC=CO4)nc32)[C@H](O)[C@@H]1O (some centres unmarked),ligand displacement,radioligand,cell membranes,Ki,34.6 nM
C#CCCCCC(=O)NCCNC(=O)COc1ccc(-c2nc3c([nH]2)c(=O)n(CCC)c(=O)n3CCC)cc1,ligand displacement,radioligand,cell membranes,Ki,107 nM
CNC(=O)[C@@]12C[C@@H]1[C@@H](n1cnc3c(NCc4cccc(C#CCCCCc5cn(C67CC8CC(CC(C8)C6)C7)nn5)c4)nc(Cl)nc31)[C@H](O)[C@@H]2O,ligand displacement,radioligand,cell membranes,Ki,1720 nM
CC(C)CN1CCCn2c1nc1c2c(=O)n(C)c(=O)n1C,ligand displacement,radioligand,cell membranes,Ki,1910 nM
O[C@@H]1[C@H](O)CO[C@H]1n1cnc2c(NCc3cccc(Br)c3)ncnc21,ligand displacement,radioligand,cell membranes,Ki,3300 nM
CCCC[C@H](NC(=O)[C@H](C)c1c(C)[nH]c2ccc(O)cc12)c1ncc(-c2cc3ccccc3nc2OC)[nH]1,cell-free assay,,,IC50,2730 nM
CNC(=O)[C@@]12C[C@@H]1[C@@H](n1cnc3c(NCc4cn(-c5ccc(C(=O)NCCCF)cc5)nn4)nc(Cl)nc31)[C@H](O)[C@@H]2O,ligand displacement,radioligand,cell membranes,Ki,1380 nM
OC[C@@]12C[C@@H]1[C@@H](n1cnc3c(NC(C4CCCCC4)C4CCCCC4)nc(Cl)nc31)[C@H](O)[C@@H]2O,ligand displacement,radioligand,,Ki,1900 nM
CCCCN1CCCn2c1nc1c2c(=O)n(CCC)c(=O)n1CCC,ligand displacement,radioligand,cell membranes,Ki,600 nM
COCCN(CCOC)C(=O)[C@@]12C[C@@H]1[C@@H](n1cnc3c(N)nc(Cl)nc31)[C@H](O)[C@@H]2O,ligand displacement,radioligand,,Ki,998 nM
CNC(=O)[C@@]12C[C@@H]1[C@@H](n1cnc3c(NCc4cccc(C#CCCCc5cn(-c6ccc(F)c(N)c6)nn5)c4)nc(Cl)nc31)[C@H](O)[C@@H]2O,ligand displacement,radioligand,cell membranes,Ki,640 nM
